# DAX1 inh-1: blocks DAX1 repression of SF-1 activated StAR promoter; AID 652010; hit rate 1.1% among 370,000; HEK293T StAR-luciferase reporter, SF-1/DAX-1 repression relief; inhibition, % at 6.8 µM;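 active = inhibition above the mean over all tested compounds plus 3 SD, cut at about 3.6% in these data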;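 note: higher inhibition means more luminescence from relief of DAX-1 repression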
# GASC-1 inh: blocks human GASC-1 demethylase activity; Q9H3R0; inhibition, % at 2.35 µM; hit rate 0.069% among 330,000; GST-JMJD2C(1-420) H3K9me3 demethylation, DELFIA europium; AID 2099;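 active = more than half of a compound's replicate wells show inhibition beyond 50%, single wells judged on their own value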;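 note: signal counts dimethyl H3K9 product captured on neutravidin plate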
# DAX1 inh-2: inhibits human nuclear receptor DAX1; P51843; HEK293 Gal4-DAX1 luciferase reporter, luminescence; inhibition, % at 6.75 µM; hit rate 0.99% among 340,000;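 active = inhibition above the mean over all tested compounds plus 3 SD, cut at about 4.2% in these data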;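 note: inhibition shows as a rise in luminescence from relieved DAX1 repression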
# SMARCA2 act: activators of SMARCA2 function. MG213 cells, MMTV-luciferase reporter, dexamethasone, overnight. AID 652017. hit rate 1% among 370,000. activation, % at 9.1 µM; in the data active = activation above about 7.8%
# NR2E3 ag-1: NR2E3 (human) agonism | Q9Y5X4 | GST-NR2E3/biotin-RetCOR TR-FRET, 1536-well | inhibition of corepressor binding, % at 4.78 µM | hit rate 0.12% among 320,000 | AID 2300;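 active = percent inhibition above the cutoff of mean plus 3 SD of all tested compounds, set per screening campaign, cut at about 20% in these data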
#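 System: GST-tagged NR2E3 plus biotinylated RetCOR corepressor; Buffer or medium: pH 7.5 Tris-based buffer; Probe or stimulus: RetCOR corepressor, biotinylated, 7 nM; Doses: compound at 4.8 µM, single dose; Schedule: 5 h incubation at 4 °C; Technique: time-resolved FRET; Evaluation: percent inhibition of TR-FRET ratio; Replication: one well per compound, singlicate testing.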
# NR2E3 ag-2: agonists of human NR2E3 nuclear receptor; inhibition of corepressor binding, % at 3.98 µM; Q9Y5X4; CHO-S Gal4-NCOR/VP16-NR2E3 two-hybrid, luciferase; hit rate 0.35% among 360,000; AID 602229;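 active = inhibition above the mean of all tested compounds plus 3 SD, cut at about 70% in these data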;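 note: higher means lower luciferase signal from less NR2E3 corepressor binding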
# NR2E3 ag confirm: NR2E3 (human) agonism, confirmation; shares compounds with NR2E3 ag-1; cell-free NR2E3 corepressor release, TR-FRET, 5 h; activation (reported as inhibition), % at 3.98 µM; hit rate 39% among 360; in the data active = activation above about 20%
# PPARg-NCOR2 ag: counter-screen for NR2E3 agonists: human PPARgamma-NCOR2 interaction agonists; shares compounds with NR2E3 ag-1; TR-FRET PPARg-NCOR2 coregulator interaction, biochemical; inhibition, % at 3.98 µM; hit rate 45% among 360; in the data active = inhibition above about 20%
# Hits are given with their value; - = inactive; . = no result given. Shown are actives, neighbours in structure and some others; about 3.2% of the full set was active somewhere.
SMILES,DAX1 inh-1,GASC-1 inh,DAX1 inh-2,SMARCA2 act,NR2E3 ag-1,NR2E3 ag-2,NR2E3 ag confirm,PPARg-NCOR2 ag
COc1cc2c(cc1OC)-c1cc(Nc3ccc(F)cc3)nc(=O)n1CC2,-,-,-,-,-,-,.,.
Cc1cccc(C)c1NC(=O)CCCCCC1NC(=O)NC1C (stereo not given),-,-,-,-,47,-,35,-
Cc1c(C(=O)Nc2ccccn2)oc2c(Cl)cccc12,-,-,-,-,-,-,.,.
CSc1nc(Sc2ccccc2Cl)c2ccccc2n1,-,-,-,-,26,-,-,-
COC(=O)[C@]12C[C@H](CC(=O)N3CCCCC3)C(=O)N(Cc3cccc4ccccc34)C1=C[C@H](COCc1ccccc1)O[C@@H]2C,-,.,.,-,.,.,.,.
CC(=O)N1CCCN(C(=O)C2CCN(c3ncnc4c3sc3cccc(F)c34)CC2)CC1,-,.,.,-,.,.,.,.
O=C(Nc1nc2ccccc2[nH]1)C1CC1,-,-,-,-,-,-,.,.
COC(=O)c1cc2n3ccccc3c(C)c(-c3ccccc3)c-2c1C(=O)OC,-,-,-,-,59,-,63,63
CCCCCn1c(SCC#N)nc2cc(C(=O)NCC3CCCO3)ccc2c1=O (stereo not given),-,-,-,-,22,-,-,-
O=C(NN=Cc1ccccc1OC(F)F)c1cccc(S(=O)(=O)N2CCCC2)c1,-,-,-,-,.,-,.,.
Cc1cc(N2C(=O)C(O)=C(C(=O)c3ccco3)C2c2ccccc2F)no1 (stereo not given),-,-,-,-,28,-,-,-
N#CCCSc1ncnc2c1oc1ccccc12,-,-,-,-,21,-,-,-
O=C(CC(O)(c1ccccc1)c1ccccc1)Nc1ccccn1,-,.,-,-,.,-,.,.
O=C(CSc1nc(Cc2ccccc2)nc2ccccc12)Nc1ccc2c(c1)OCCO2,-,-,-,-,28,-,-,-
O=C1N=C(N2CCCCC2)S/C1=C\c1ccc(Br)cc1,-,-,-,-,-,-,.,.
CCOC(=O)[C@@]12CN(C(=O)OC(C)(C)C)CC=C1N(Cc1ccc(OC)cc1)C(=O)[C@H]2CC(=O)NCCC(C)C,-,.,.,-,.,.,.,.
C=CCn1c(NC(=O)c2ccccc2Cl)c(C#N)c2nc3ccccc3nc21,-,-,-,-,38,-,-,42
COc1ccc(OC)c(S(=O)(=O)N2CCC(c3cn4ccccc4n3)CC2)c1,-,.,.,-,.,.,.,.
COc1ccccc1CC(=O)N(CCC1=CCCCC1)c1c(N)n(Cc2ccccc2)c(=O)[nH]c1=O,-,-,-,-,-,-,.,.
CC(Cc1ccccc1)Nc1ncnc2c1ncn2C1OC(CO)C(O)C1O (stereo not given),-,-,-,-,-,-,.,.
Cc1cc(N2C(=O)C(O)=C(C(=O)c3cc4ccccc4o3)C2c2cccs2)no1 (stereo not given),-,-,-,-,24,-,31,34
CC1NC(=O)NC1CCCCCC(=O)NCCc1ccccc1 (stereo not given),-,-,-,-,69,-,75,70
O=C(Nc1ccc(Cl)cc1)C1CCCN1S(=O)(=O)c1cccnc1 (stereo not given),-,.,.,-,.,.,.,.
COc1ccccc1N1CCN(C(=O)c2cc(S(=O)(=O)N3CCOCC3)ccc2C)CC1,-,.,-,-,.,-,.,.
O=S(=O)(Nc1cccnc1)c1ccc(Br)c2ccccc12,-,-,-,-,30,-,-,21
SMILES,DAX1 inh-1,GASC-1 inh,DAX1 inh-2,SMARCA2 act,NR2E3 ag-1,NR2E3 ag-2,NR2E3 ag confirm,PPARg-NCOR2 ag
O=C(O)CCC(=O)N1CCN(c2nc(-c3ccccc3Cl)c3cc(Br)ccc3n2)CC1,-,-,-,-,24,-,-,-
COc1ccc2nc(NC(=O)CSc3nc4ccccc4o3)sc2c1,-,-,4.7,-,20,-,-,-
CCOC(=O)[C@@H]1c2[nH]c3ccccc3c2C[C@@]2(C(=O)OC)C=CCN12,-,.,.,-,.,.,.,.
S=C(Nc1cccc(Br)c1)OC1CCC12CCC(c1ccccc1)CC2 (stereo not given),-,.,.,-,.,.,.,.
CC(C)c1nnc(NC(=O)CCCC(=O)O)s1,-,-,-,-,-,-,.,.
Cc1ccc(C2C(C(=O)c3cc4ccccc4o3)=C(O)C(=O)N2c2cc(C)on2)cc1 (stereo not given),-,-,-,-,23,-,28,35
COC(=O)[C@]12C[C@H](CC(=O)NCCC(C)C)C(=O)N(Cc3ccccc3)C1=C[C@H](COCc1ccccc1)O[C@@H]2C,-,.,.,-,.,.,.,.
Cn1ccc2c(-c3cncc4ccccc34)cc3c(c21)C1CCC3O1 (stereo not given),-,.,.,-,.,-,.,.
O=C(/C=C/c1ccco1)NC(=S)Nc1ccc(C(=O)O)cc1,-,-,-,-,20,-,-,-
CC(=O)c1c(C)[nH]c(C(=O)OCC(=O)c2ccc3c(c2)NC(=O)CO3)c1C,-,-,-,-,.,-,.,.
O=C(CSc1ncnc2c1oc1ccccc12)Nc1ccccc1C(F)(F)F,-,-,-,-,44,-,70,74
Nc1ccc2c(c1)C(=O)C(=O)c1ccccc1-2,-,-,-,-,20,-,-,48
N#Cc1ccc(NCCCN2CCC(C(O)(c3ccccc3)c3ccccc3)CC2)cc1,-,.,.,-,.,.,.,.
Cc1nn(CCc2nn[nH]n2)c2nc(-c3ccc(Br)cc3)cc(C(F)(F)F)c12,-,-,-,-,25,-,37,33
CCc1cc2cc3c(cc2nc1SCC(=O)Nc1cc(C)on1)OCO3,-,-,-,-,23,-,51,62
C[C@@H]1NC(=O)N[C@@H]1CCCCCC(=O)O,-,-,-,-,76,-,77,72
Cc1ccc(C)n1-c1ccc(C(=O)O)cc1,.,-,.,.,23,.,-,-
O=C(/C=C/c1cccs1)Nc1nc(-c2ccccc2)cs1,-,-,-,-,-,-,.,.
O=C(O)CCCCC1SCC2NC(=O)NC21 (stereo not given),-,-,5.8,-,38,-,-,25
CN(CCC#N)c1ccc(C=C(C#N)c2ccc(Br)cc2)cc1,-,.,-,-,.,-,.,.
O=C(OC12CCCN(C1)/C(=C/c1cccnc1)C2)c1ccccc1 (stereo not given),-,.,.,-,.,.,.,.
C/C=C/C=C/C(=O)c1cc(C)c(OC(=O)CNC(=O)OC(C)(C)C)c(C)c1O,-,.,.,-,.,.,.,.
Cc1nn(-c2ccccc2)c(C)c1-c1cc(C(=O)N/N=C/c2ccc(O)cc2)[nH]n1,-,-,-,-,-,-,.,.

# Assay outcomes deposited in PubChem by several laboratories.
